Measurements taken from ChEMBL document CHEMBL1137367, “Design, synthesis, and preliminary evaluation of doxazolidine carbamates as prodrugs activated by carboxylesterases” (J Med Chem, 2006).

Key:
HepG2 [1] = assay: Growth inhibition of HepG2 cells by crystal violet assay after 3 hrs; format: functional, cell-based; conditions: Homo sapiens, HepG2, 3 h
Procedure, shortened: (§1)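 Cells were seeded at 1000/well and left to adhere overnight at 37 °C in 5% CO2. They were then exposed for 3 h to a range of drug concentrations in serum-free RPMI 1640. Medium was replaced with fresh RPMI containing 10% fetal calf serum and 1% pen-strep, and cells were grown until untreated controls reached ~80% confluence (3-5 days). Cells were fixed with glutaraldehyde, stained with crystal violet, and the dye was solubilised in 70% ethanol before reading OD at 588 nm. IC50 is given as log molar. Each concentration was run six-fold, and each experiment at least twice.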

SK-HEP1 [2] = assay: Growth inhibition of SK-HEP-1 cells by crystal violet assay after 3 hrs; format: functional, cell-based; conditions: Homo sapiens, SK-HEP1, 3 h
Procedure, shortened: (§2)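 Cancer lines were grown in RPMI 1640 with 10% FCS and 1% pen-strep and seeded at 1000 cells/well overnight. Drug was given in serum-free medium for 3 or 24 h, then fresh complete medium until controls reached ~80% confluence (3-5 days). Cells were fixed with glutaraldehyde and stained with crystal violet, solubilised in 70% ethanol and read at 588 nm. IC50 is log molar, with six replicates per concentration and ≥2 experiments.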

NCI/ADR-RES [3] = assay: Growth inhibition of MCF7/Adr cells by crystal violet assay after 3 hrs; format: functional, cell-based; conditions: Homo sapiens; procedure, shortened: as §2
H9c2 [4] = assay: Growth inhibition of H9c2(2-1) cells by crystal violet assay after 24 hrs; conditions: Rattus norvegicus, H9c2, 24 h
Vero [5] = assay: Cytotoxicity against Vero cells by MTT assay after 24 hrs; format: functional, cell-based; conditions: Chlorocebus sabaeus
Procedure, shortened: (§3)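 Vero cells were grown in DMEM with 10% FCS and 1% pen-strep at 37 °C in 5% CO2. They were seeded at 1000 cells/well and left overnight to adhere. Drug was given in serum-free medium for 3 or 24 h, then replaced with fresh complete medium until untreated wells reached ~80% confluence (3-5 days). MTT was read at 554 nm and IC50 given as log molar. Each concentration was run in six wells, each experiment at least twice.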

DU-145 = assay: Growth inhibition of DU145 cells by crystal violet assay after 24 hrs; format: functional, cell-based; conditions: Homo sapiens, DU-145, 24 h; procedure, shortened: as §2
Vero [6] = assay: Cytotoxicity against Vero cells by MTT assay after 3 hrs; format: functional, cell-based; conditions: Chlorocebus sabaeus; procedure, shortened: as §3
SK-HEP1 [7] = assay: Growth inhibition of SK-HEP-1 cells by crystal violet assay after 24 hrs; format: functional, cell-based; conditions: Homo sapiens, SK-HEP1, 24 h; procedure, shortened: as §2
H9c2 [8] = assay: Growth inhibition of rat H9c2(2-1) cells by MTT assay after 3 hrs; format: functional, cell-based; conditions: H9c2, 3 h
Procedure, shortened: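 Rat cardiomyocytes were kept in DMEM with 10% FCS and pen-strep and seeded at 500 cells/well overnight. They got serum-free drug medium for 3 h, then fresh complete medium until controls reached ~80% confluence (3-5 days). Read-out was MTT optical density at 554 nm, with IC50 as log molar concentration. There were six replicates per concentration and at least two experiments.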

MCF7 [9] = assay: Growth inhibition of MCF7 cells by crystal violet assay after 24 hrs; format: functional, cell-based; conditions: Homo sapiens, MCF7, 24 h; procedure, shortened: as §2
HepG2 [10] = assay: Growth inhibition of HepG2 cells by crystal violet assay after 24 hrs; format: functional, cell-based; conditions: Homo sapiens, HepG2, 24 h; procedure, shortened: as §2
NCI/ADR-RES [11] = assay: Growth inhibition of MCF7/Adr cells by crystal violet assay after 24 hrs; format: functional, cell-based; conditions: Homo sapiens; procedure, shortened: as §2
MCF7 [12] = assay: Growth inhibition of MCF7 cells by crystal violet assay after 3 hrs; format: functional, cell-based; conditions: Homo sapiens, MCF7, 3 h; procedure, shortened: as §1
SHP77 = assay: Growth inhibition of SHP77 cells by crystal violet assay after 24 hrs; format: functional, cell-based; conditions: Homo sapiens, SHP77, 24 h; procedure, shortened: as §2
SK-HEP1 [13] = assay: Decrease in drug uptake in SK-HEP-1 cells by flow cytometry at 0.5 uM in presence of 10% fetal bovine serum; format: functional, Homo sapiens; design: scale not given: the % may be the effect or the level left
Procedure, shortened: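 SK-HEP-1 cells at 200,000 per well were attached overnight. They were then exposed at 37 °C to 0.5 μM drug (final) in RPMI with 10% fetal bovine serum or without serum. Cells were trypsinized at 0.5, 1, 1.5, 2 and 3 h and Dox fluorophore measured by flow cytometry. Mean fluorescence was divided by untreated control to give relative fluorescence.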

[14] = Stability in buffer at pH 7.4 after 24 hrs; format: physicochemical; conditions: pH 7.4, 24 h
Procedure, shortened: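 The compound was held in pH 7.4 buffer, without cells or growth medium, for 24 h at ambient temperature. Hydrolysis was followed by HPLC.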

With `COc1cccc2c1C(=O)c1c(O)c3c(c(O)c1C2=O)C[C@@](O)(C(=O)CO)C[C@@H]3O[C@H]1C[C@H](N)[C@H](O)[C@H](C)O1` [DOXORUBICIN] the IC50 (HepG2 [1]) was 200 nM, the IC50 (SK-HEP1 [2]) was 100 nM and the IC50 (NCI/ADR-RES [3]) was 6310 nM. For the same molecule, the IC50 (H9c2 [4]) was 20 nM, the IC50 (Vero [5]) was 501 nM and the IC50 (DU-145) was 31.6 nM. For the same molecule, the IC50 (Vero [6]) was 1000 nM, the IC50 (SK-HEP1 [7]) was 50.1 nM and the IC50 (H9c2 [8]) was 31.6 nM. For the same molecule, the IC50 (MCF7 [9]) was 12.6 nM, the IC50 (HepG2 [10]) was 31.6 nM and the IC50 (NCI/ADR-RES [11]) was 2510 nM. For the same molecule, the IC50 (MCF7 [12]) was 316 nM and the IC50 (SHP77) was 126 nM.

Molecule `CCCCOC(=O)N1CO[C@@H]2[C@H](C)O[C@@H](O[C@H]3C[C@](O)(C(=O)CO)Cc4c(O)c5c(c(O)c43)C(=O)c3c(OC)cccc3C5=O)C[C@@H]21` has an IC50 (H9c2 [4]) of 1580 nM, an IC50 (Vero [5]) of 501 nM and an IC50 (DU-145) of 398 nM. For the same molecule, the IC50 (SK-HEP1 [7]) was 398 nM, the IC50 (MCF7 [9]) was 794 nM and the IC50 (HepG2 [10]) was 200 nM. For the same molecule, the IC50 (NCI/ADR-RES [11]) was 631 nM and the IC50 (SHP77) was 251 nM.

In the case of `CCCCCOC(=O)Nc1ccc(COC(=O)N2CO[C@@H]3[C@H](C)O[C@@H](O[C@H]4C[C@](O)(C(=O)CO)Cc5c(O)c6c(c(O)c54)C(=O)c4c(OC)cccc4C6=O)C[C@@H]32)cc1`, the IC50 (H9c2 [4]) is reported as 631 nM, the IC50 (Vero [5]) is reported as 1000 nM and the IC50 (DU-145) is reported as 200 nM. It also gave an IC50 (SK-HEP1 [7]) of 1000 nM, an IC50 (MCF7 [9]) of 2510 nM and an IC50 (HepG2 [10]) of 50.1 nM. It also gave an IC50 (NCI/ADR-RES [11]) of 316 nM and an IC50 (SHP77) of 50.1 nM.

`COc1cccc2c1C(=O)c1c(O)c3c(c(O)c1C2=O)C[C@@](O)(C(=O)CO)C[C@@H]3O[C@H]1C[C@@H]2NCO[C@@H]2[C@H](C)O1` [DOXAZOLIDINE] gave an IC50 (HepG2 [1]) of 10 nM, an IC50 (SK-HEP1 [2]) of 3.98 nM and an IC50 (NCI/ADR-RES [3]) of 3.16 nM. For the same molecule, the IC50 (Vero [5]) was 7.94 nM, the IC50 (Vero [6]) was 6.31 nM and the IC50 (H9c2 [8]) was 31.6 nM. For the same molecule, the IC50 (MCF7 [12]) was 3.16 nM.

`CCCCCOC(=O)N1CO[C@@H]2[C@H](C)O[C@@H](O[C@H]3C[C@](O)(C(=O)CO)Cc4c(O)c5c(c(O)c43)C(=O)c3c(OC)cccc3C5=O)C[C@@H]21` gave an IC50 (HepG2 [1]) of over 1000 nM, an IC50 (SK-HEP1 [2]) of over 1000 nM and an IC50 (H9c2 [4]) of 251 nM. For the same molecule, the IC50 (Vero [5]) was 5010 nM, the IC50 (DU-145) was 1000 nM and the IC50 (Vero [6]) was 3980 nM. It also gave an IC50 (SK-HEP1 [7]) of 200 nM, an Activity (SK-HEP1 [13]) of 25% and an IC50 (MCF7 [9]) of 794 nM. The IC50 (HepG2 [10]) was 316 nM, the Stability [14] was “Stable” and the IC50 (NCI/ADR-RES [11]) was 1000 nM. For the same molecule, the IC50 (MCF7 [12]) was over 1000 nM and the IC50 (SHP77) was 501 nM.

For `CCOC(=O)N1CO[C@@H]2[C@H](C)O[C@@H](O[C@H]3C[C@](O)(C(=O)CO)Cc4c(O)c5c(c(O)c43)C(=O)c3c(OC)cccc3C5=O)C[C@@H]21`, the IC50 (HepG2 [1]) was over 1000 nM, the IC50 (SK-HEP1 [2]) was over 1000 nM and the IC50 (NCI/ADR-RES [3]) was 5010 nM. It also gave an IC50 (SK-HEP1 [7]) of over 1000 nM, an IC50 (H9c2 [8]) of 1580 nM and an IC50 (MCF7 [9]) of under 1000 nM. The IC50 (HepG2 [10]) was over 1000 nM, the IC50 (NCI/ADR-RES [11]) was over 10000 nM and the IC50 (MCF7 [12]) was over 1000 nM.

`CCCCOC(=O)Nc1ccc(COC(=O)N2CO[C@@H]3[C@H](C)O[C@@H](O[C@H]4C[C@](O)(C(=O)CO)Cc5c(O)c6c(c(O)c54)C(=O)c4c(OC)cccc4C6=O)C[C@@H]32)cc1` showed an IC50 (H9c2 [4]) of 63.1 nM, an IC50 (Vero [5]) of 794 nM and an IC50 (DU-145) of 501 nM. The IC50 (SK-HEP1 [7]) was 1580 nM, the IC50 (MCF7 [9]) was 79400 nM and the IC50 (HepG2 [10]) was 20 nM. For the same molecule, the IC50 (NCI/ADR-RES [11]) was 1260 nM and the IC50 (SHP77) was 79.4 nM.
